Scp-1 inhibitor: blocks human Scp-1 phosphatase activity | inhibition, % at 20 µM | AID 493091 | Recombinant Scp1, phosphopeptide, malachite green phosphate absorbance | 340,000 compounds, 0.88% hits;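 active = inhibition above about 50% at 20 µM, limit read from the data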;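 also: plate controls were DMSO wells with enzyme for no effect and wells lacking enzyme for full effect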
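assay system = SCP-1 phosphatase catalytic domain, residues 76-261 | buffer or medium = 50 mM Tris acetate pH 5.5, 0.005% Tween-20, 10 mM MgCl2 | incubation = enzyme reaction 45 min at room temperature, colour 5 min, stabilisation 30 min | signal = Phosphate-binding colour reagent, absorbance read at 630 nm | measure = % inhibition at 20 µM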
LMPTP block: LMPTP (human) inhibition | P24666 | recombinant LMPTP-A, OMFP fluorogenic substrate, fluorescence intensity | inhibition, % at 20 µM | 360,000 compounds, 0.22% hits | AID 651560;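 active = compounds that cut the enzyme signal by at least half of the control window in the single-dose screen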;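 also: plate controls were DMSO wells with enzyme plus substrate for no effect and substrate without enzyme for full effect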
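Test system – LMPTP-A enzyme · Amount – LMPTP-A at 0.625 nM final in the reaction · Buffer or medium – Bis-Tris pH 6.0, DTT, detergent · Reagent – OMFP 400 µM · Doses – single 20 µM dose · Schedule – reaction 50 min, room temperature, dark · Detection – fluorescence intensity of OMFP turnover product · Evaluation – percent inhibition versus substrate-only and uninhibited controls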
STEP inh: blocks human striatal-enriched tyrosine phosphatase | P54829 | recombinant STEP, OMFP fluorogenic substrate, fluorescence | inhibition, % at 20 µM | 360,000 compounds, 0.25% hits;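 active = inhibition at 20 µM, scaled per plate between control wells, above about 37%, limit read from the data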;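 also: 0% = DMSO with enzyme and substrate and 100% = substrate only without enzyme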
Target sequence (P54829 whole entry, looked up): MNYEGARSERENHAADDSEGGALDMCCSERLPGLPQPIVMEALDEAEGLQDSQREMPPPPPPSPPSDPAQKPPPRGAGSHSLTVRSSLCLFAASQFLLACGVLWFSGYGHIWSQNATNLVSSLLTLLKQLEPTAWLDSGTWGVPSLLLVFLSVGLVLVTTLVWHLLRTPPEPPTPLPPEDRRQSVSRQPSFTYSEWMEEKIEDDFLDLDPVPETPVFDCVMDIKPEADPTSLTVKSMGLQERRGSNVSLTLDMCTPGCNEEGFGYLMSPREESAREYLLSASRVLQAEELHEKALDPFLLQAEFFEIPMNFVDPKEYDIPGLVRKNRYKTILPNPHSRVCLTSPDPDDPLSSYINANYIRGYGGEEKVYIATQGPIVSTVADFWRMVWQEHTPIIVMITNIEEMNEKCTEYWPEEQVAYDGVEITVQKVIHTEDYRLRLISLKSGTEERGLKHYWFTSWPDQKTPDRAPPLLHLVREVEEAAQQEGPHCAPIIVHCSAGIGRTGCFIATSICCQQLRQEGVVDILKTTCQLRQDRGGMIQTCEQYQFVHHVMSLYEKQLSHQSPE
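Measure: Control-normalized % inhibition with plate pattern correction | Test system: STEP phosphatase, cell-free reaction | Medium: pH 6.0 Bis-Tris with DTT and Tween 20 | Technique: Fluorescence, 480/540 nm | Times: Reaction 20 min, ambient temperature | Doses: Single compound dose of 20 µM, 1% DMSO final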
rCAG binder: molecules binding r(CAG) RNA repeats | r(CAG) RNA repeat, TO-PRO-1 dye displacement fluorescence | inhibition, % at 3 µM | 370,000 compounds, 1.3% hits;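 active = inhibition above the plate cutoff, the mean of all test compounds on that plate plus 3 SD, cut at about 35% in these data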;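 also: 0% = DMSO alone and 100% = 100 µM mitoxantrone as full dye displacement; higher means more dye released from RNA so lower well fluorescence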
NadD inh: NadD (S. aureus) enzyme inhibition. 360,000 compounds, 0.78% hits. inhibition, % at 20 µM. purified NadD enzyme, colorimetric absorbance read-out; in the data active = inhibition above about 26%
rCAG binder conf: r(CAG) RNA repeat binding, confirmation | shares compounds with rCAG binder | TO-PRO-1 dye displacement fluorescence | inhibition, % at 3 µM | 4,300 compounds, 70% hits | AID 652065;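 active = inhibition above a per-plate cutoff, the mean inhibition of sample wells plus 3 SD, cut at about 35% in these data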;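 also: loss of TO-PRO-1 fluorescence as compound displaces dye from 1x1 AA loop RNA; 0% = DMSO only wells and 100% = 100 µM mitoxantrone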
dCAG dye counter: disrupts DNA CAG TO-PRO-1 complex, flagging rCAG hits; 4,300 compounds, 94% hits; inhibition, % at 3 µM; d(CAG) DNA oligo TO-PRO-1 dye displacement, fluorescence; shares compounds with rCAG binder;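 active = inhibition above its plate's cutoff, the mean test-well inhibition plus 3 SD, cut at about 4.8% in these data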;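 also: 0% = DNA dye mix with DMSO and 100% = 100 µM mitoxantrone; hits displace the dye from DNA and so lower well fluorescence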
dCAG dye DR: DNA CAG dye complex inhibition, dose response counter-screen. 250 compounds, 20% hits. AID 686960. DNA CAG/GTC duplex TO-PRO-1 dye displacement fluorescence. shares compounds with rCAG binder. IC50, µM; in the data active = IC50 below about 10 µM
Starred values were filed as active, the others as inactive; i = inactive; . = not tested or not shown. Shown are actives, neighbours in structure and some others; about 2.6% of the full set was active somewhere.

SMILES | Scp-1 inhibitor | LMPTP block | STEP inh | rCAG binder | NadD inh | rCAG binder conf | dCAG dye counter | others
CCCCNC(=O)C1CC(=O)N(CCc2ccccc2)C1 (centres undefined) | -7 | -2 | 4 | -3 | -3 | . | .
O=C(O)CN1C(=O)/C(=C\c2ccccc2OCc2ccc(Cl)cc2Cl)SC1=S | 6 | 7 | 16 | 79* | 12 | 90* | 66*
CC(=O)c1cccc(NC(=O)C(OC(=O)c2ccccc2NS(=O)(=O)c2cccs2)c2ccccc2)c1 (centres undefined) | -18 | 3 | -5 | 43* | 8 | 36* | 17*
Cc1ccc(Oc2ccc(S(=O)(=O)Nc3ccc(C(=O)O)cc3)cc2)cc1 | -8 | -1 | -2 | 13 | -3 | . | .
Cc1ccc(-c2nc3ccc(Cl)cn3c2Cc2ccccc2C(F)(F)F)cc1 | . | 0 | -2 | 42* | 14 | 34 | 6.8*
COC(=O)[C@]12C[C@H](CC(=O)NCCc3ccccc3OC)C(=O)N(Cc3ccc(Cl)cc3Cl)C1=C[C@H](C1CCCC1)O[C@@H]2C | . | . | . | 7 | . | . | .
O=S(=O)(Nc1nc2ccc(S(=O)(=O)N3CCCC3)cc2s1)c1ccc(F)cc1 | -8 | -1 | 4 | 69* | 23 | 52* | 20*
C[C@H](CO)N1C[C@H](C)[C@@H](CN(C)Cc2ccncc2)Oc2c(NS(=O)(=O)c3ccccc3)cccc2C1=O | -8 | 0 | 0 | 3 | 6 | . | .
N#Cc1c(Cl)nc(N/N=C/c2ccccc2)c(Cl)c1Cl | -7 | -1 | -3 | 45* | -7 | 6 | 3
Cc1ccc(S(=O)(=O)N2[C@@H](c3ccccc3)C(C(=O)O)=CC[C@H]2c2ccc3c(c2)OCO3)cc1 | 6 | 0 | -1 | 54* | 2 | 43* | 11*
Cc1ccc2nc(-c3ccc(NC(=O)CSc4nccc(=O)[nH]4)cc3)sc2c1 | -1 | -1 | 0 | 40* | 8 | 71* | 33* | dCAG dye DR=>30
O=C(Nc1cccc(C(=O)O)c1)/C(=C/c1ccc([N+](=O)[O-])cc1)NC(=O)c1ccccc1 | -8 | -1 | -2 | 7 | 0 | . | .
O=C(CSc1nc(O)cc(=O)[nH]1)Nc1ccc2c(c1)CCC2 | -3 | -1 | 9 | 49* | 5 | 12 | 6.0*
COCc1cn(-c2cccc(-c3noc4c3C(=O)N(CC(=O)N3CCOCC3)CC4)c2)nn1 | . | . | . | 0 | . | . | .
CC(C)(C)c1ccc(-c2nnc(SCC(=O)Nc3ccccc3-c3ccccc3)n2Cc2ccco2)cc1 | . | . | . | 8 | . | . | .
CC(C)C(C(=O)O)N1C(=O)/C(=C/c2cccn2C)SC1=S (centres undefined) | -10 | 5 | 1 | 10 | -5 | . | .
O=C(O)c1ccccc1NC(=S)NC(=O)c1sc2ccccc2c1Cl | -3 | 1 | 6 | 18 | 0 | . | .
O=C(O)CN1C(=O)C2C3C=CC(C3)C2C1=O (centres undefined) | -6 | -1 | 3 | 2 | -2 | . | .
Cc1occc1-c1nnc(SCC(=O)N2CCN(c3ncccn3)CC2)n1-c1ccccc1 | . | . | . | 2 | . | . | .
O=C(N/N=C/c1ccc(-c2ccccc2[N+](=O)[O-])o1)c1cncc(Br)c1 | -3 | 2 | 4 | 7 | 0 | . | .
CCOC(=O)CC[C@@]1(C(=O)OCC)C[C@@H](CC(=O)NCc2cccc3ccccc23)C(=O)N2CCCC=C21 | . | . | . | 3 | . | . | .
Nc1c(C(=O)Nc2ccccc2)sc2nc3c(c(-c4ccco4)c12)CCCC3 | -2 | 1 | 2 | 3 | 16 | . | .
CCOc1cc(Br)cc(C(c2c(C(=O)O)[nH]c3ccccc23)c2c(C(=O)O)[nH]c3ccccc23)c1O | -11 | 6 | -6 | 95* | 17 | 84* | 59*
COc1ccc(S(=O)(=O)N2CCCc3nc(-c4ccc(F)cc4)ccc32)cc1 | . | . | . | 0 | . | . | .
COc1ccc(N(CC(=O)Nc2cc(OC)c(OC)cc2C(=O)O)S(=O)(=O)c2c(C)noc2C)cc1 | -5 | 0 | 2 | 41* | -5 | 24 | 3
COc1cc(/C=N/n2c(-c3cc(-c4ccccc4)n[nH]3)n[nH]c2=S)ccc1OCc1ccccc1 | . | . | . | 58* | . | 55* | 26*
CCc1cc2c(-c3ccccc3)cc(=O)oc2cc1OCC(C)=O | 4 | 1 | 1 | -2 | 1 | . | .
